# Tests used:
# Rattus norvegicus [1] = assay: Antiallergic activity in the passive cutaneous anaphylaxis (PCA) model in the rat was determined after oral administration; assay type: functional; conditions: read-out: ID50 (the source's name)
# Method in brief: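 Male Sprague-Dawley rats underwent a modified Ovary PCA screen, with challenge 24 h after sensitization. Compounds were solubilized in aqueous NaHCO3 when possible; otherwise they were suspended in aqueous sodium citrate containing Tween 40/sodium carboxymethylcellulose. Dosing was oral, 10 min prior to antigen challenge.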
# Rattus norvegicus [2] = assay: Antiallergic activity in the passive cutaneous anaphylaxis (PCA) model in the rat was determined after iv administration; assay type: functional; conditions: read-out: ID50 (the source's name)
# Method in brief: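 Rat PCA screen (modified Ovary method) in male Sprague-Dawley rats, with a 24 h interval between sensitization and antigen challenge. Compounds were dissolved in aqueous NaHCO3 where possible; otherwise they were suspended in aqueous sodium citrate with Tween 40/sodium carboxymethylcellulose. Dosing was intravenous, 1 min before antigen challenge.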
SMILES,ED50 (Rattus norvegicus [1]) [mg/kg],ED50 (Rattus norvegicus [2]) [mg/kg]
Oc1nc(-c2ccccc2OCC2CC2)ncc1-c1nn[nH]n1,0.07,
CCCOc1ccc([N+](=O)[O-])cc1-c1ncc(-c2nn[nH]n2)c(O)n1,5,
CCCCCOc1ccccc1-c1ncc(-c2nn[nH]n2)c(O)n1,0.4,
CC(C)COc1ccccc1-c1ncc(-c2nn[nH]n2)c(O)n1,0.1,
C=CCOc1ccccc1-c1ncc(-c2nn[nH]n2)c(O)n1,0.24,
CCCOc1ccccc1-c1ncc(-c2nn[nH]n2)c(O)n1,0.04,0.004
CCC(C)Oc1ccccc1-c1ncc(-c2nn[nH]n2)c(O)n1 (stereo not given),0.05,
CCCOc1ccc(N)cc1-c1ncc(-c2nn[nH]n2)c(O)n1,0.1,
CCCCOc1ccccc1-c1ncc(-c2nn[nH]n2)c(O)n1,0.07,
Oc1nc(-c2ccccc2)ncc1-c1nn[nH]n1,100,
CCCOc1ccc(OC)cc1-c1ncc(-c2nn[nH]n2)c(O)n1,0.03,
O=C([O-])c1cc(=O)c2c(OCC(O)COc3cccc4oc(C(=O)[O-])cc(=O)c34)cccc2o1.[Na+].[Na+] [CROMOLYN SODIUM],> 30,0.3
CCCOc1ccc(N(C)C)cc1-c1ncc(-c2nn[nH]n2)c(O)n1,0.4,
CCOc1ccccc1-c1ncc(-c2nn[nH]n2)c(O)n1,0.09,0.02
COc1ccccc1-c1ncc(-c2nn[nH]n2)c(O)n1,0.1,
CC(C)Oc1ccccc1-c1ncc(-c2nn[nH]n2)c(O)n1,0.04,0.02

# — ChEMBL document CHEMBL1121946, “Antiallergy agents. 2. 2-Phenyl-5-(1H-tetrazol-5-yl)pyrimidin-4(3H)-ones” (1982)
